These results are taken from ChEMBL document CHEMBL1136004, “Ethyl (3S,4aR,6S,8aR)-6-(4-ethoxycar- bonylimidazol-1-ylmethyl)decahydroiso-quinoline-3-carboxylic ester: a prodrug of a GluR5 kainate receptor antagonist active in two animal models of acute migraine” (J Med Chem, 2002).

Test [1] is described as follows: Compound was administered orally 1 h prior to trigeminal stimulation and was evaluated for the decrease extravasation.
Test [2] has as its target Glutamate receptor 1 (Homo sapiens, UniProt P42261). Kind of test: Ability to displace binding of [3H]AMPA to recombinant human Ionotropic glutamate receptor AMPA 1. The essentials: (§1)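 Radioligand displacement with [3H]AMPA on membranes from HEK 293 cells expressing the cloned human AMPA receptor subunit. Ki (μM) reported as the mean ± SEM of at least three determinations.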

For test [3], the target named is Glutamate receptor ionotropic, kainate 3 (Homo sapiens) (UniProt Q13003). Kind of test: Ability to displace binding of [3H]KA to recombinant human KA receptor Ionotropic glutamate receptor ionotropic kainate 3.
Test [4] addresses T1, Glutamate receptor ionotropic, kainate 2 (Homo sapiens, UniProt Q13002). Kind of test: Ability to displace binding of [3H]KA to recombinant human KA receptor Ionotropic glutamate receptor ionotropic kainate 2 expressed in EK 293 cell membranes. A digest of the protocol: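 Displacement of [3H]KA binding on membranes from HEK 293 cells expressing the recombinant human kainate receptor subunit. Ki (μM) given as the mean ± SEM from at least three determinations.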

The target in test [5] is T1, Glutamate receptor ionotropic, kainate 2. Kind of test: Ability to displace binding of [3H]KA to recombinant human KA receptor Ionotropic glutamate receptor ionotropic kainate 2.
Test [6] concerns the target Glutamate receptor 3 (Homo sapiens, UniProt P42263). Kind of test: Ability to displace binding of [3H]AMPA to recombinant human Ionotropic glutamate receptor AMPA 3. The essentials:
as §1

The target in test [7] is Glutamate receptor ionotropic, kainate 1 (Homo sapiens) (UniProt P39086). Kind of test: Ability to displace binding of [3H]KA to recombinant human Ionotropic glutamate receptor ionotropic kainate 1.
Test [8] deals with Glutamate receptor 4 (Homo sapiens, UniProt P48058). Kind of test: Ability to displace binding of [3H]AMPA to recombinant human Ionotropic glutamate receptor AMPA 4. The essentials: as §1
Sequence of Glutamate receptor 4 (P48058 whole entry): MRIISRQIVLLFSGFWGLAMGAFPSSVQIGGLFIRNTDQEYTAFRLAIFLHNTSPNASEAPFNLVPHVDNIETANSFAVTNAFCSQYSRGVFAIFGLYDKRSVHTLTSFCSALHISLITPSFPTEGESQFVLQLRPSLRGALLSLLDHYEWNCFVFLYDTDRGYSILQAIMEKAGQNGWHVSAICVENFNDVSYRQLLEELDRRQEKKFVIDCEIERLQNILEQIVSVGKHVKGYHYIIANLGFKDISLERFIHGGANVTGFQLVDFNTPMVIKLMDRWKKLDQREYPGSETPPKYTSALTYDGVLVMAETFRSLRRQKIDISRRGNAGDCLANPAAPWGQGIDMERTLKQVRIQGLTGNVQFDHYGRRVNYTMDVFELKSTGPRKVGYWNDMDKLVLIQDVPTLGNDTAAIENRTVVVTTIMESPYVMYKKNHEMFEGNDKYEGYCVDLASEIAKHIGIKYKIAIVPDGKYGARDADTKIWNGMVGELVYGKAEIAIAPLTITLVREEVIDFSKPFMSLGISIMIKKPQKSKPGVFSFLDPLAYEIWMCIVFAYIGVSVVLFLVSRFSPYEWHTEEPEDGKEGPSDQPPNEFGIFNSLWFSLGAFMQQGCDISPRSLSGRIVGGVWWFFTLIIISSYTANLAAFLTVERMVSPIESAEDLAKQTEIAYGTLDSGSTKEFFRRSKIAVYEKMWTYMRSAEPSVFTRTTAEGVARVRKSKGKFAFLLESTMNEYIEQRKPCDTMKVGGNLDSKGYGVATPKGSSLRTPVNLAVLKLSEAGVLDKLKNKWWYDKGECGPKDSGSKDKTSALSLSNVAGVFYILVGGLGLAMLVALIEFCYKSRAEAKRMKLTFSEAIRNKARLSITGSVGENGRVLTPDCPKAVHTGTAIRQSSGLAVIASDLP
In test [9] the target is Glutamate receptor 2 (Homo sapiens, UniProt P42262). Kind of test: Ability to displace binding of [3H]AMPA to recombinant human Ionotropic glutamate receptor AMPA 2.
Sequence of Glutamate receptor 2 (P42262 whole entry): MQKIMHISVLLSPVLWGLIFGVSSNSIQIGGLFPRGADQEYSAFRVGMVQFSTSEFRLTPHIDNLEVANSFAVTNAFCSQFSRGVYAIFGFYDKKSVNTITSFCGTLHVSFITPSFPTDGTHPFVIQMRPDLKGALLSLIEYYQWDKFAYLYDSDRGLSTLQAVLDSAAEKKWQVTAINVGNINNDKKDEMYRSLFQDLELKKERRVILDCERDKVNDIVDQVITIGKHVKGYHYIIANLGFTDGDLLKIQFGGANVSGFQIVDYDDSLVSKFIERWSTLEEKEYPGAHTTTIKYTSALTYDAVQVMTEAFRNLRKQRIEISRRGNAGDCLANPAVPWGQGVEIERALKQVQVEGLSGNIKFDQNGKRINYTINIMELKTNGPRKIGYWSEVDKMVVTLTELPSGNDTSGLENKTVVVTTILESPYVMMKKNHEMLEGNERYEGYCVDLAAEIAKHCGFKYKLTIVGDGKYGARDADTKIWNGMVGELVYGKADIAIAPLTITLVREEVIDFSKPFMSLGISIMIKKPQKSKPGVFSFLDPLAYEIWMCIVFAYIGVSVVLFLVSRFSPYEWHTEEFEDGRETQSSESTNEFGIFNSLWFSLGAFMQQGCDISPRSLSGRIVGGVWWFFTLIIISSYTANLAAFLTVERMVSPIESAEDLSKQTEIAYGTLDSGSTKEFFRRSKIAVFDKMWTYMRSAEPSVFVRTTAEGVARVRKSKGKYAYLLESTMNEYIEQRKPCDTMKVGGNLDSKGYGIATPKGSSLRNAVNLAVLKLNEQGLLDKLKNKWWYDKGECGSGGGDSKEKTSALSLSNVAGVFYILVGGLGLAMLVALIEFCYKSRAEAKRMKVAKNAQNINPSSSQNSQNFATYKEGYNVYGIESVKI

Sequence of Glutamate receptor 1 (P42261 whole entry): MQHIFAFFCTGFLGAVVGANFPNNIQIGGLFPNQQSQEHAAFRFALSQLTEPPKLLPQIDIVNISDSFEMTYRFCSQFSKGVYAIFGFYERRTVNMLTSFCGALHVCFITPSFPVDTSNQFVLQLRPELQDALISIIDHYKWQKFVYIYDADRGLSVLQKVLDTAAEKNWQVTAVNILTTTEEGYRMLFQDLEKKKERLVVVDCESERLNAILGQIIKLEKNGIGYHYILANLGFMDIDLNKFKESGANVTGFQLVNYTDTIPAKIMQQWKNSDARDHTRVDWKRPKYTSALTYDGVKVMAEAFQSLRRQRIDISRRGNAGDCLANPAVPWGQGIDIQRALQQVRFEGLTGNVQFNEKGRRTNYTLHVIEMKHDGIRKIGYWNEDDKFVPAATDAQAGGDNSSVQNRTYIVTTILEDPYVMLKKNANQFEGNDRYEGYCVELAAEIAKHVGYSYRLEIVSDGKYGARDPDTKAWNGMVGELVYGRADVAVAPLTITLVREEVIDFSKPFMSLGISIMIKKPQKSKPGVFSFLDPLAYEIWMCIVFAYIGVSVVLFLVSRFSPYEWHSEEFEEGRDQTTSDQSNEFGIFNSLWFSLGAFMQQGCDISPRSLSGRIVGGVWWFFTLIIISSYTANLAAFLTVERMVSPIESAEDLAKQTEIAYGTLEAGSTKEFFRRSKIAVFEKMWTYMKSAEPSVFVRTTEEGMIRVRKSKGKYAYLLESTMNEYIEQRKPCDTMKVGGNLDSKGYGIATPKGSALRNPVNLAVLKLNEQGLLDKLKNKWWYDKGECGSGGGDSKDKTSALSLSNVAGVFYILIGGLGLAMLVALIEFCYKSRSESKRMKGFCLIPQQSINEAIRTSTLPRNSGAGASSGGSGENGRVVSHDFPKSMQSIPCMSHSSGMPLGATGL
T1 sequence (Q13002 whole entry): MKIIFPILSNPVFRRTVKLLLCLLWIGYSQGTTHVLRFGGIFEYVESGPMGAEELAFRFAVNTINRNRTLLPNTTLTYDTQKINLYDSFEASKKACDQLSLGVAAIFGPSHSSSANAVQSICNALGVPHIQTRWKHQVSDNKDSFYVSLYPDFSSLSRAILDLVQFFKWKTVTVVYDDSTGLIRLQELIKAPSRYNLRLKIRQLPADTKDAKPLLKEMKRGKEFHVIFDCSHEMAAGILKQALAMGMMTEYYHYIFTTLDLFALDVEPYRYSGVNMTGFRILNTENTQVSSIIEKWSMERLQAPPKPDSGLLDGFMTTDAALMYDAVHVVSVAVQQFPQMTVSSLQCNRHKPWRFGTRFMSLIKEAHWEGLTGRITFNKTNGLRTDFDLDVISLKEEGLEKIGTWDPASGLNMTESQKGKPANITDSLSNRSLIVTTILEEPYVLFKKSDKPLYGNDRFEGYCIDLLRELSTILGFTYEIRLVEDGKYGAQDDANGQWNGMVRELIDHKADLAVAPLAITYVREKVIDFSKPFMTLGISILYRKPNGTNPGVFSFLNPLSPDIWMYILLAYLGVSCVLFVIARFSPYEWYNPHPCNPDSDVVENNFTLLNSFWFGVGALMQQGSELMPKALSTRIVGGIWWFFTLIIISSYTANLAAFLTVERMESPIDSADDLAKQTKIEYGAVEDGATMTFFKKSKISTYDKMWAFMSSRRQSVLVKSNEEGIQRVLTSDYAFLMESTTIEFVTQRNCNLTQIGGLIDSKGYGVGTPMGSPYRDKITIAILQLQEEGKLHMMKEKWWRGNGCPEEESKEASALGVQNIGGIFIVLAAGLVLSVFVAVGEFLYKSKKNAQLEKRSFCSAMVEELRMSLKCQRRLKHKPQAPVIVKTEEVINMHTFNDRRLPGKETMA
Sequence of Glutamate receptor 3 (P42263 whole entry): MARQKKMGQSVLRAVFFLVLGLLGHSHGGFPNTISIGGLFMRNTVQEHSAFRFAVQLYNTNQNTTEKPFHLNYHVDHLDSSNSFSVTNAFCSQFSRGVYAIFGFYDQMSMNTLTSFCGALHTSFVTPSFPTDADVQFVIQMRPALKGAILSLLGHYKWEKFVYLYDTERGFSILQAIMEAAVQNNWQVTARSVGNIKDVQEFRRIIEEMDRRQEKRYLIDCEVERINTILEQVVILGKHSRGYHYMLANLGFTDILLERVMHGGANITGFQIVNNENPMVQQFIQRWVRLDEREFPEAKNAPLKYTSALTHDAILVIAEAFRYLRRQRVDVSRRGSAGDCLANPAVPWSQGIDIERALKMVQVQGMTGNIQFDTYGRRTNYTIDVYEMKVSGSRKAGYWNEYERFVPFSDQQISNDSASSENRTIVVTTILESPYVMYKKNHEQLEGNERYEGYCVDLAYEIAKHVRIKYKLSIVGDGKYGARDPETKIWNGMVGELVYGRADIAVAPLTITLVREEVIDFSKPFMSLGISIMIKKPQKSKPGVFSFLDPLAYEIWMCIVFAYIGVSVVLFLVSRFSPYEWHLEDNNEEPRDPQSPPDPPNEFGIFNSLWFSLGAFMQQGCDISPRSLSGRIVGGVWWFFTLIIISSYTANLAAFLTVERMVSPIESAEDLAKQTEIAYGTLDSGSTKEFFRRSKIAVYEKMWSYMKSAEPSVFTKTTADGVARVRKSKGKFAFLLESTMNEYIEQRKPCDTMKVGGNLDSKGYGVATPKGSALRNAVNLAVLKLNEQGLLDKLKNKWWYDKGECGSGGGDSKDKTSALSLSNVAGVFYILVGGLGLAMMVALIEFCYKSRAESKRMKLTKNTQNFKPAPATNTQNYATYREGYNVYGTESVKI

Take `CN(C)CCc1c[nH]c2ccc(Cn3cncn3)cc12` [RIZATRIPTAN]: the ID50 in test [1] was 8 µg/kg.

As usually defined, the Ki is the equilibrium dissociation constant of an inhibitor or competing ligand from its target. Consider `NS(=O)(=O)c1cccc2c1c([N+](=O)[O-])cc1nc(O)c(O)nc12` [NBQX], for which the Ki in test [2] was 1.6 µM.

Take `O=C(O)[C@@H]1C[C@H]2C[C@@H](CCc3nn[nH]n3)CC[C@H]2CN1` [TEZAMPANEL ANHYDROUS]: the Ki in [3] was more than 100 µM; in test [2], 9.2 µM; in test [4] it was more than 100 µM; in test [5] it was more than 100 µM; in [6], 32 µM; in [7], 4.2 µM. The Ki in test [8] is 50 µM.

On to `O=C(O)c1cn(C[C@H]2CC[C@H]3CN[C@H](C(=O)O)C[C@H]3C2)cn1`, for which the Ki in test [3] was 48.5 µM; in test [2] it was 134 µM; in test [4], 236 µM; in test [9], 117 µM; in test [5], more than 1000 µM; in [6], 247 µM. In addition, the Ki in test [7] was determined as 0.156 µM; in [8], 262 µM.
